According to ChEMBL document CHEMBL1123477, “Phenethyl ester derivative analogues of the C-terminal tetrapeptide of gastrin as potent gastrin antagonists” (J Med Chem, 1986):
Active and inactive are the calls of the source. The rule behind the calls is not given here. Where a SMILES comes first, the peptide text is derived from it. The star is where a group is joined. Boc = CC(C)(C)OC(=O)*

Tests used:
[1] = Compound was evaluated for the inhibition of [125 I](Nle12)HG-13 binding to isolated gastric mucosa cells.; parameters: species or system Oryctolagus cuniculus; details: in the assay text read “(Nle11)” for “(Nle12)”
Method in brief: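 Dispersed rabbit fundic mucosal cells (collagenase/EDTA digestion, mixed population with about 45% parietal cells) were incubated in Hepes-buffered Earle's medium with 0.2% BSA, pH 7.4. Incubation was 30 min at 37 °C with 20 pM mono-iodinated (Nle11)-HG-13 (chloramine T labelling) plus varied peptide concentrations. Nonsaturable binding was defined with 1 × 10^-6 M unlabeled (Nle11)-HG-13.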

[2] = tested on: Rattus norvegicus; assay: Compound was evaluated for the antagonist activity (ED50) against gastrin-induced acid secretion in the anesthetized rat.; assay type: functional
Method in brief: (§1)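 Urethane-anaesthetized rats (ip) with the stomach continuously perfused at 30 °C with propionate-succinate solution. Cumulative pH was recorded over time as the index of acid secretion. Compound in alkaline aqueous solution was given as an iv bolus together with (Leu15)-human gastrin I, usually 80 pmol. H+ output, taken from the stimulated minus basal trace, was expressed as % inhibition relative to gastrin alone.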

[3] = tested on: Rattus norvegicus; assay: Compound was evaluated for the antagonist activity (ED50) against gastrin-induced acid secretion in the anesthetized rat; Inactive; assay type: functional, organism-based; method in brief: as §1

IC50 [1]	Compound	ED50 [2]	ED50 [3]
75 nM	CC(C)C[C@H](NC(=O)[C@@H](Cc1c[nH]c2ccccc12)NC(=O)CCNC(=O)OC(C)(C)C)C(=O)N[C@H](CC(=O)O)C(=O)OCCc1ccccc1	0.04 mg/kg	–
–	CC(C)C[C@H](NC(=O)[C@H](Cc1c[nH]c2ccccc12)NC(=O)OC(C)(C)C)C(=O)N[C@@H](CC(=O)O)C(=O)OCCc1ccccc1F	0.1 mg/kg	–
750 nM	CC(C)C[C@H](NC(=O)[C@H](Cc1c[nH]c2ccccc12)NC(=O)OC(C)(C)C)C(=O)N[C@@H](CC(=O)O)C(=O)OCCc1ccccc1	0.1 mg/kg	–
–	CC(C)C[C@H](NC(=O)[C@@H](Cc1c[nH]c2ccccc12)NC(=O)OC(C)(C)C)C(=O)N[C@@H](CC(=O)O)C(=O)OCCc1ccccc1	0.8 mg/kg	–
–	CC(C)C[C@H](NC(=O)[C@H](Cc1c[nH]c2ccccc12)NC(=O)CCNC(=O)OC(C)(C)C)C(=O)N[C@H](CC(=O)O)C(=O)OCCc1ccccc1	0.08 mg/kg	–
–	CC(C)C[C@@H](NC(=O)[C@H](Cc1c[nH]c2ccccc12)NC(=O)OC(C)(C)C)C(=O)N[C@H](CC(=O)OCCc1ccc(F)cc1)C(=O)O	–	inactive
–	CC(C)C[C@H](NC(=O)OC(C)(C)C)C(=O)N[C@@H](CC(=O)O)C(=O)OCCc1ccccc1	–	inactive
50 nM	CC(C)C[C@H](NC(=O)[C@@H](Cc1c[nH]c2ccccc12)NC(=O)CCNC(=O)OC(C)(C)C)C(=O)N[C@H](CC(=O)O)C(=O)NC(Cc1ccccc1)C(N)=O (some centres not stated)	–	–
500 nM	CC(C)C[C@H](NC(=O)[C@H](Cc1c[nH]c2ccccc12)NC(=O)OC(C)(C)C)C(=O)N[C@@H](CC(=O)O)C(=O)N[C@@H](Cc1ccccc1)C(N)=O (Boc-WLDF-NH2)	–	–
–	CC(C)C[C@H](NC(=O)[C@H](Cc1c[nH]c2ccccc12)NC(=O)OC(C)(C)C)C(=O)N[C@@H](CC(=O)O)C(=O)OCCc1cccc(C(F)(F)F)c1	> 1 mg/kg	–
–	CC(C)C[C@H](NC(=O)[C@H](Cc1c[nH]c2ccccc12)NC(=O)OC(C)(C)C)C(=O)N[C@@H](CC(=O)O)C(=O)OCCc1ccccc1C(F)(F)F	1.5 mg/kg	–
–	CC(C)C[C@H](NC[C@H](Cc1c[nH]c2ccccc12)NC(=O)OC(C)(C)C)C(=O)N[C@@H](CC(=O)O)C(=O)OCCc1ccccc1	1 mg/kg	–
–	CC(C)C[C@H](NC(=O)[C@H](Cc1c[nH]c2ccccc12)NC(=O)OC(C)(C)C)C(=O)N[C@@H](CC(=O)O)C(=O)OCCc1ccc(F)cc1	0.08 mg/kg	–
–	CC(C)C[C@H](NC(=O)[C@H](Cc1c[nH]c2ccccc12)NC(=O)CCNC(=O)OC(C)(C)C)C(=O)N[C@@H](CC(=O)O)C(=O)OCCc1ccc(F)cc1	0.02 mg/kg	–
–	CC(C)C[C@H](NC[C@H](Cc1c[nH]c2ccccc12)NC(=O)OC(C)(C)C)C(=O)N[C@@H](CC(=O)O)C(=O)OCCc1ccc(F)cc1	0.1 mg/kg	–
